From PubChem BioAssay AID617 (SRMLSC, 2007)

test system: E. coli BW25113 ΔtolC growth inhibition, OD615; assay: E. coli ΔtolC antibacterial growth inhibition – strain BW25113 ΔtolC::kan, dose response (AID 617);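 further: growth read after 20 h at 37 °C with compound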
Method in brief: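 Test system: E. coli BW25113 ΔtolC::kan bacteria | Amount: 1:1000 diluted subculture inoculum | Medium: LB plus kanamycin | Timing: 20 h exposure at 37 °C | Signal: Absorbance at 615 nm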

Row | SMILES | IC50
1 | Cc1cc(SCC#N)n2nc(C)c(-c3ccccc3)c2n1 | 48.5 µM
2 | CCc1nc2ccccc2c(=O)n1NC(=O)c1c(O)c2ccccc2[nH]c1=O | 5.7 µM
3 | Oc1cccc(Nc2nc(NCC3CCCO3)c3ccccc3n2)c1 (stereo not drawn) | 4.68 µM
4 | Cc1ccc2cc(CN(Cc3ccc(F)cc3)Cc3nnnn3C3CCCC3)c(=O)[nH]c2c1 | 12.8 µM
5 | Cc1nc2c(C(=O)NCc3ccc4c(c3)OCO4)c[nH]n2c(=O)c1Cc1ccccc1F | 2.6 µM
6 | CC1CCCc2sc3nc(NCc4ccco4)n4ncnc4c3c21 (stereo not drawn) | 11.6 µM
7 | Cc1onc(-c2ccccc2)c1C(=O)Nc1nnc(N(C)Cc2ccccc2)s1 | 23.9 µM
8 | O=S(=O)(Nc1cccc2ncccc12)c1cccs1 | 5.24 µM
9 | Cc1ccc(Cn2ncn3c(cc4ccccc43)c2=O)cc1 | 14.1 µM
10 | CCOC(=O)c1ccccc1NC(=O)c1c(F)c(F)c(F)c(F)c1F | 23 µM
11 | CCCn1nnc(NC(=O)COc2ccc(C3CCCCC3)cc2)n1 | 9.4 µM
12 | CC(C)Cc1cc(C(=O)Nc2sc3c(c2C#N)CCCC3)no1 | 8.44 µM
13 | O=C(CN(Cc1ccc2c(c1)OCO2)C(=O)CSc1nc2ccccc2o1)NC1CCCCC1 | 6.11 µM
14 | C=C(C)COc1ccc(-c2nc(N)ncc2-c2ccc(OC)cc2)c(O)c1 | 10.2 µM
15 | CN(c1ccccc1C(=O)Nc1ccc(S(=O)(=O)N2CCCCC2)cc1)S(C)(=O)=O | 7.39 µM
16 | Cc1cc(N2CCC(C)CC2)nc(-n2nc(C)cc2C)n1 | 5.18 µM
17 | Cc1ccc(C)n1-n1cnc2sc(-c3ccccc3)cc2c1=O | 7.12 µM
18 | CC1=CC(C)(C)N2C(=O)C3(C(C#N)=C(N)Oc4cc(O)ccc43)c3cccc1c32 (stereo not drawn) | 4.14 µM
19 | O=C(c1cccc(COc2ccc(Cl)cc2Cl)c1)N1CCN(c2ccccn2)CC1 | 3.82 µM
20 | CC(C)c1ccc(-c2noc(C3CCCN(C(=O)c4ccc(F)cc4F)C3)n2)cc1 (stereo not drawn) | 17.9 µM
21 | Clc1ccc(OCCCc2nc(-c3cccnc3)no2)c(Cl)c1 | 17.2 µM
22 | CCn1c(C(=O)OC)cc2c1ccn2-c1ccc(F)cc1 | 17.2 µM
23 | Cc1ccc(C)n1-n1c(C)nc2sc3c(c2c1=O)CCCCC3 | 69.2 µM

Row | SMILES | IC50
24 | Cn1c(=O)n(CCc2ccccc2)c(=O)c2c1nc1n2CCCN1CCc1ccccc1 | 10.5 µM
25 | COc1ccccc1N1CCN(Cc2nc(N)nc(Nc3ccc(C)c(Cl)c3)n2)CC1 | 9.02 µM
26 | CNc1ccc(C(O)(C(F)(F)F)C(F)(F)F)cc1C(O)(C(F)(F)F)C(F)(F)F | 6.95 µM
27 | CCOC(=O)C1Cn2c(nc3c(c2=O)C(C)(CC)Cc2ccccc2-3)S1 (stereo not drawn) | 24.2 µM
28 | COc1ccc(-n2cnc3cc(NCc4cccs4)ccc32)cc1 | 10.6 µM
29 | CCOc1ccc2nc(NC(=O)C(CC)Sc3nc(C)cc(=O)[nH]3)sc2c1 (stereo not drawn) | 12.1 µM
30 | C=C(C)COc1ccc(-c2[nH]ncc2Oc2ccccc2OC)c(O)c1 | 5.72 µM
31 | Clc1ccc(C(c2nnnn2C2CCCCC2)N(Cc2cccnc2)Cc2ccco2)cc1 (stereo not drawn) | 14.8 µM
32 | CC(C)Cn1c(=O)c(C(=O)Nc2ccncc2)c(O)c2ccccc21 | 3.34 µM
33 | CC(C)c1nc(N2CCOCC2)c(C#N)c2c1CCCC2 | 18 µM
34 | CC1(C)Cc2c(sc3c2c(=N)n(Cc2ccco2)c(=O)n3Cc2ccc(Cl)cc2)CO1 | 13.3 µM
35 | O=C(Nc1cccc2cccnc12)c1ccc(Br)o1 | 10.6 µM
36 | CC1CCN(c2oc(-c3ccccc3F)nc2C#N)CC1 | 19.2 µM
37 | c1ccc(CC2CCN(c3nnnn3-c3ccccc3)CC2)cc1 | 9.95 µM
38 | O=C(Nc1nnc(-c2ccc(F)cc2)o1)c1ccco1 | 16.3 µM
39 | Cc1ccc(/C(O)=C2\C(=O)C(=O)N(c3cc(C)on3)C2c2cccc(Br)c2)cc1 (stereo not drawn) | 13.8 µM
40 | CCCOC(=O)c1ccc(-c2c(C)noc2-c2ccc(OC)cc2O)o1 | 4.71 µM
41 | CSc1nc(-c2ccccc2)nc(N2CCCC2)c1C(C)=O | 12.7 µM
42 | OC(COc1ccc2ccccc2c1Br)Cn1ccnc1 (stereo not drawn) | 7.54 µM
43 | O=C(Oc1ccccc1)c1cc2ccccc2o1 | 23.1 µM
44 | CC(OC(=O)c1ccccc1NCc1ccco1)C(=O)Nc1ncc(Cl)cc1Cl (stereo not drawn) | 39.1 µM
45 | COc1ccc(OC)c(C(=O)COC(=O)c2cc(C)oc2C)c1 | 25.1 µM
46 | CCc1ccccc1N(CC)C(=O)CCc1nc(-c2ccc(C)cc2)no1 | 11.2 µM

Row | SMILES | IC50
47 | Cc1noc(NS(=O)(=O)c2ccc(NC(=O)COc3ccc(Cl)cc3Cl)cc2)c1C | 9.41 µM
48 | Cc1[nH]n2c(=O)cc(C(C)(C)C)nc2c1-c1ccccc1 | 1.56 µM
49 | CC(=O)Nc1nc2ccccc2n1Cc1ccccc1C | 18.1 µM
50 | COC(=O)c1c(NC(=O)Cc2cccs2)sc2c1CCCC2 | 8.83 µM
51 | CCSCC1COC(c2cccn2Cc2ccc(C)cc2)=N1 (stereo not drawn) | 39.4 µM
52 | CC(C)(C)c1ccc(OCc2nc(-c3ccccn3)no2)c(Br)c1 | 6.81 µM
53 | COc1ccc(-c2nnc(SCc3cc(C)cc(C)c3)o2)cc1 | 6.77 µM
54 | Cc1cc(S(=O)(=O)N2CCN(c3ccccc3C)CC2)ccc1F | 14.6 µM
55 | CC1=CCC(COC(=O)Nc2ccccc2)CC1 (stereo not drawn) | 26.8 µM
56 | COc1ccc(/C=N/n2c(SC)nnc2-c2ccccc2)cc1C | 16.5 µM
57 | COc1ccc(NC(=O)c2cc(-c3cc(C)cc(C)c3O)n[nH]2)cc1Cl | 1.95 µM
58 | Cc1ccccc1OCCCN1C(=O)C(=O)c2cccc(C)c21 | 103 µM
59 | O=C(NC1CCCC1)c1sc(=S)n2c1[nH]c(=O)c1ccccc12 | 0.56 µM
60 | O=C(COc1ccccc1Br)c1ccc(O)cc1O | 13.1 µM
61 | CCn1c(SCC(=O)Nc2nc(-c3ccccc3)cs2)nnc1-c1ccccc1O | 6.69 µM
62 | C=CCn1c(SCC(O)Cn2c3ccccc3c3ccccc32)nnc1-c1ccco1 (stereo not drawn) | 21.6 µM
63 | CCOc1ccc(-c2nc(C#N)c(N3CCCCCC3)o2)cc1 | 12.7 µM
64 | CN(Cc1ccccc1)c1ncnc2c1cnn2-c1ccccc1 | 12.7 µM
65 | CS(=O)(=O)N(Cc1nc2sc3c(c2c(=O)[nH]1)CCCC3)C1CCCCC1 | 8.1 µM
66 | Cc1cc(N2C3CCC2CC(O)(c2ccc(F)cc2)C3)nc(-c2ccccc2)n1 (stereo not drawn) | 7.11 µM
67 | CSc1nc2ccc(NS(=O)(=O)c3ccc4c(c3)OCCO4)cc2s1 | 2.88 µM
68 | COc1ccc(Cl)cc1CN1CCN(c2nc(C)cc(C)c2C#N)CC1 | 13.2 µM
69 | COc1ccc(-c2[nH]ncc2-c2ccc3c(c2)OCCO3)c(O)c1 | 15.9 µM

Row | SMILES | IC50
70 | O=C(Nc1cccc(Br)c1)c1cc2ccccc2o1 | 0.98 µM
71 | COc1cc(Cc2cnc(N)nc2N)cc(OC)c1OC | 0.34 µM
72 | CCCc1cc(C(=O)Cc2ccc(C(=O)OCC)o2)c(O)cc1O | 18.6 µM
73 | CSCCOC(=O)C1=C(C)NC(=O)CC1c1ccccc1Cl (stereo not drawn) | 22.9 µM
74 | CCOc1ccccc1C(=O)NC(C(=O)OCC(=O)Nc1nnc(-c2ccccc2)o1)C(C)C (stereo not drawn) | 7.68 µM
75 | COC(=O)c1[nH]c2ccccc2c1NC(=O)CN1CCN(c2cccc(OC)c2)C(C)C1 (stereo not drawn) | 18.6 µM
76 | C=CCN(CC=C)S(=O)(=O)c1ccc2nc(NC(=O)C(C)C)sc2c1 | 6.66 µM
77 | CCn1cc(C(=O)O)c(=O)c2cc(OC)ccc21 | 9.67 µM
78 | O=C(Nc1cccc(S(=O)(=O)c2cccc(NC(=O)C3CC3)c2)c1)C1CC1 | 5.25 µM
79 | O=C(Nc1scc(-c2cccs2)c1C(=O)O)c1cccs1 | 10.5 µM
80 | CCSc1nnc(NC(=O)c2ccccn2)s1 | 4.66 µM
81 | O=C(Nc1ccc(N2CCN(C(=O)c3ccco3)CC2)c(Cl)c1)c1c(F)c(F)c(F)c(F)c1F | 3.96 µM
82 | Cc1cccc(Cn2c(=O)n(Cc3ccco3)c(=O)c3ccccc32)c1 | 6.71 µM
83 | CCCCn1c(N2CCC(Cc3ccccc3)CC2)nc2c1c(=O)[nH]c(=O)n2C | 5.96 µM
84 | CCCc1nc(SCC(=O)N2CCC(Cc3ccccc3)CC2)c2c(=O)n(C)c(=O)n(C)c2n1 | 11.2 µM
85 | COC(=O)c1sccc1NC(=O)c1cc2c(s1)CCCC2 | 4.95 µM
86 | Cc1cccc(Cc2c(C)nc3c(C(=O)NCc4ccco4)cnn3c2C)c1 | 49.6 µM
87 | CN(c1ccccc1)S(=O)(=O)c1ccc(C(=O)Nc2nnc(-c3ccc(F)cc3)o2)cc1 | 0.21 µM
88 | CCOC(=O)c1cc2cc(-c3c(C(=O)OCC)oc4cc(O)cc(O)c4c3=O)ccc2o1 | 7.59 µM
89 | Cc1ccc2c(CC(=O)OCc3nc(N)nc(Nc4ccccc4C)n3)coc2c1 | 10 µM
90 | Cc1ccc(Cl)cc1N1CCN(C(=O)c2ccc(NS(=O)(=O)c3c(C)noc3C)cc2)CC1 | 29.4 µM
91 | COC(=O)C1=C(N)Oc2cc(C)n(Cc3ccco3)c(=O)c2C1c1cccc(Cl)c1 (stereo not drawn) | 26.5 µM
92 | Cc1cc(N2CCN(C(c3ccccc3)c3ccccc3)CC2)n2ncnc2n1 | 26.6 µM

Row | SMILES | IC50
93 | CCc1nc(N2CCCCC2)c2oc3ccccc3c2n1 | 16.2 µM
94 | COCc1nnc(NC(=O)c2ccc(S(=O)(=O)N(C)C3CCCCC3)cc2)o1 | 4.09 µM
95 | CC(Nc1ccc(Br)cn1)c1cc(Cl)ccc1O (stereo not drawn) | 5.61 µM
96 | O=C(Nc1nc2ccccc2n1CCOc1ccc(Cl)cc1)c1ccco1 | 25.2 µM
97 | Cc1cccc(Nc2nc(NCc3ccco3)nc(N3CCOCC3)n2)c1 | 10.1 µM
98 | N=C(N)c1c(O)n(C2CCCCC2)c(=O)n(C2CCCCC2)c1=O | 5.79 µM
99 | CS(=O)(=O)N1CCc2cc(-c3csc(NC(=O)Cc4cccs4)n3)ccc21 | 21.7 µM
100 | COC(=O)c1cc(C(=O)CSc2nc(C)cc(C)n2)ccc1O | 4.31 µM
101 | CCCCNC(=O)c1sc(=S)n2c1[nH]c(=O)c1ccccc12 | 0.54 µM
102 | COc1ccc(-c2noc(Cc3ccc(Cl)cc3)n2)cc1OC | 75 µM
103 | COc1ccc(/C(O)=C2\C(=O)C(=O)N(CC3CCCO3)C2c2cc(OC)ccc2OC)cc1 (stereo not drawn) | 11.8 µM
104 | O=C(Nc1nc(-c2ccccc2)ns1)c1cccs1 | 28.4 µM
105 | Cc1cc(N2CCN(c3ccccc3)CC2)nc(-n2nc(C)cc2C)n1 | 7.6 µM
106 | COc1ccc(C(C(O)C(=O)c2c[nH]c3ccccc23)N2CCN(c3ccccc3)CC2)cc1 (stereo not drawn) | 7.52 µM
107 | CCOC(=O)c1ccc(NC(=O)CSc2nc(SC)ns2)cc1 | 9.73 µM
108 | Cc1oc2c(CN3CCOCC3)c(O)ccc2c(=O)c1-c1ccc(Br)cc1 | 2.83 µM
109 | O=C(Nc1ccccc1)Nc1ccc(S(=O)(=O)N2CCCCC2)cc1 | 10.3 µM
110 | COc1ccc(-c2[nH]c(-c3cccc(OC)c3)nc2SCC(=O)NCc2ccco2)cc1 | 11.1 µM
111 | Cn1ncc(C#N)c1/N=C/N(Cc1ccccc1)Cc1ccccc1 | 7.5 µM
112 | O=C(Nc1nc(-c2cccs2)cs1)c1ccc(Cl)s1 | 26.3 µM
113 | COc1ccc(C(=O)Nc2nc(-c3cccs3)cs2)cc1 | 8.14 µM
